Test results reported in ChEMBL document CHEMBL1135916, “Design, synthesis, and structure-activity relationship of pyridyl imidazolidinones: a novel class of potent and selective human enterovirus 71 inhibitors” (J Med Chem, 2002).
Several values for one entry are separate records, joined by “and”; a condition that tells them apart may be missing. Identical values can stand only once.

system: not listed separately; assay: Selectivity index (RD/EV71) of the compound; assay type: functional; settings: not given

Compound | Selectivity index
O=C1N(CCCCCOc2ccc(-c3ccc([N+](=O)[O-])cc3)cc2)CCN1c1ccncc1 [listing 1 of 2 here] | > 76

system: not listed separately; assay: Cytotoxicity against human rhabdomyosarcoma (RD) cells; assay type: functional; settings: not given
How it was run: (§1)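 Test compound at various concentrations added to D551 (human normal skin fibroblast), WI38 (human normal lung fibroblast) or RD cells; incubated 96 h at 37 °C; cells harvested and viable cells counted by trypan blue staining. Triplicate, at least twice.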

Compound | CC50 [µM]
O=C1N(CCCCCOc2ccc(Cl)cc2)CCN1c1ccncc1 | > 25
CSc1ccc(OCCCCCCN2CCN(c3ccncc3)C2=O)cc1 | > 25
O=C1N(CCCCCCOc2ccc(F)cc2)CCN1c1ccncc1 | > 25
COc1ccc(OCCCCCCN2CCN(c3ccncc3)C2=O)cc1 | > 25
O=C1N(CCCCCOc2ccc(-c3cccs3)cc2)CCN1c1ccncc1 | > 25

system: Enterovirus A71; assay: Inhibition concentration against EV-71; assay type: functional, organism-based; settings: not given

IC50 [µM] | Compound
0.33 | O=C1N(CCCCCOc2ccc(-c3ccc([N+](=O)[O-])cc3)cc2)CCN1c1ccncc1 [listing 2 of 2 here]

same assay, conditions: Enterovirus A

Compound | IC50 [µM]
CSc1ccc(OCCCCCCN2CCN(c3ccncc3)C2=O)cc1 | 4.96
O=C1N(CCCCCCOc2ccc(F)cc2)CCN1c1ccncc1 | 3.01
COc1ccc(OCCCCCCN2CCN(c3ccncc3)C2=O)cc1 | 5.43

Continued, values first:

IC50 [µM] | Compound
1.35 | O=C1N(CCCCCOc2ccc(Cl)cc2)CCN1c1ccncc1
0.58 | O=C1N(CCCCCOc2ccc(-c3cccs3)cc2)CCN1c1ccncc1

system: not listed separately; assay: Selectivity index (W138/EV71) of the compound; assay type: functional; settings: not given

Compound | Selectivity index
O=C1N(CCCCCOc2ccc(-c3ccc([N+](=O)[O-])cc3)cc2)CCN1c1ccncc1 [listing 1 of 2 here] | > 169 and 212

system: not listed separately; assay: Selectivity index (D551/EV71) of the compound; assay type: functional; settings: not given

Compound | Selectivity index
O=C1N(CCCCCOc2ccc(-c3ccc([N+](=O)[O-])cc3)cc2)CCN1c1ccncc1 [listing 1 of 2 here] | > 169 and 200

system: not listed separately; assay: Cytotoxicity against human normal skin fibroblast (W138) cells; assay type: cell-based; settings: not given; how it was run: as §1

Compound | CC50 [µM]
O=C1N(CCCCCOc2ccc(-c3ccc([N+](=O)[O-])cc3)cc2)CCN1c1ccncc1 [listing 2 of 2 here] | 70

system: not listed separately; assay: Cytotoxicity against human normal skin fibroblast (D551) cells; assay type: cell-based; settings: not given; how it was run: as §1

Compound | CC50 [µM]
O=C1N(CCCCCOc2ccc(-c3ccc([N+](=O)[O-])cc3)cc2)CCN1c1ccncc1 [listing 2 of 2 here] | 66
